≈ marks a conversion by molar mass, not a printed value. Calls of active or inactive are those of the source. The rule behind the calls is not given here.
These molecules were tested on Escherichia coli (assay: Antibacterial activity against Escherichia coli K-12 by microtiter plate assay). Conditions: not given.
Type: functional, organism-based
In short: (§1)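 Minimum inhibitory concentration determined in liquid medium in microtiter wells.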

Molecule | Activity
C[C@H]1Oc2cccc(O)c2C(=O)[C@@H]1O | inactive
Cc1cc(O)c2c(c1)O[C@@]1(C)[C@@H](O)CC[C@H](O)[C@]1(O)C2=O [DIVERSONOL] | inactive
CC(C)[C@@H](C)/C=C/[C@@H](C)[C@H]1CC[C@H]2C3=CC=C4C[C@@H](O)CC[C@]4(C)[C@H]3CC[C@]12C [ERGOSTEROL] | inactive
COC1=CC(=O)[C@@H](O)[C@@]2(O)C(=O)c3c(O)cc(C)cc3O[C@]12C [MICRODIPLODIASOLOL] | inactive
C[C@@]12Oc3cc(CO)cc(O)c3C(=O)[C@@]1(O)[C@@H](O)CC[C@@H]2O [MICRODIPLODIASOL] | inactive
C[C@]1([C@H]2CCC(=O)O2)CC(=O)c2c(O)cc(O)cc2O1 [MICRODIPLODIASONE] | inactive

The molecules below were run on Legionella pneumophila (assay: Antibacterial activity against Legionella pneumophila Corby by microtiter plate assay). Conditions: not given.
Type: functional
In short: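 Broth microdilution MIC in liquid medium in microtiter wells. Legionella pneumophila Corby grown in YEB medium (10 g ACES, 10 g yeast extract per 1000 mL water, pH 6.9, plus supplements). Value reported as the minimum inhibitory concentration.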

Molecule | MIC [µg/mL]
C[C@H]1Oc2cccc(O)c2C(=O)[C@@H]1O | 1000 (≈ 5.15 mM)
Cc1cc(O)c2c(c1)O[C@@]1(C)[C@@H](O)CC[C@H](O)[C@]1(O)C2=O [DIVERSONOL] | 1000 (≈ 3.4 mM)
CC(C)[C@@H](C)/C=C/[C@@H](C)[C@H]1CC[C@H]2C3=CC=C4C[C@@H](O)CC[C@]4(C)[C@H]3CC[C@]12C [ERGOSTEROL] | 250 (≈ 0.63 mM)
NC[C@H]1O[C@H](O[C@H]2[C@H](O)[C@@H](O[C@H]3O[C@H](CO)[C@@H](O)[C@H](N)[C@H]3O)[C@H](N)C[C@@H]2N)[C@H](O)[C@@H](O)[C@@H]1O [KANAMYCIN] | 12.5 (≈ 0.0258 mM)
COC1=CC(=O)[C@@H](O)[C@@]2(O)C(=O)c3c(O)cc(C)cc3O[C@]12C [MICRODIPLODIASOLOL] | 1000 (≈ 3.12 mM)
C[C@@]12Oc3cc(CO)cc(O)c3C(=O)[C@@]1(O)[C@@H](O)CC[C@@H]2O [MICRODIPLODIASOL] | 125 (≈ 0.403 mM)
C[C@]1([C@H]2CCC(=O)O2)CC(=O)c2c(O)cc(O)cc2O1 [MICRODIPLODIASONE] | 1000 (≈ 3.59 mM)

The molecules below were run on Microbotryum violaceum (assay: Antifungal activity against Microbotryum violaceum assessed as zone of inhibition measured as radius at 50 ug by agar diffusion assay). Conditions: not given.
Type: functional
In short: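 Samples at 1 mg/mL in acetone; 50 μg applied to a 9 mm sterile filter disk on MPY agar. The plate was then sprayed with a Microbotryum violaceum suspension and incubated at 20 °C. The inhibition zone radius was measured in mm from the disk centre.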

Molecule | Activity | inhibition zone (IZ) [mm]
CC(C)[C@@H](C)/C=C/[C@@H](C)[C@H]1CC[C@H]2C3=CC=C4C[C@@H](O)CC[C@]4(C)[C@H]3CC[C@]12C [ERGOSTEROL] | inactive | 
NYSTATIN |  | 20

Same assay, conditions: read-out: IZ

Molecule | zone of inhibition at 50 µg/disc [mm]
CC(C)=O [ACETONE] | 0
C[C@@H]1C[C@@H]([C@H](O)CC2CC(=O)NC(=O)C2)C(=O)[C@@H](C)C1 [CYCLOHEXIMIDE] | 50
Cc1cc(O)c2c(c1)O[C@@]1(C)[C@@H](O)CC[C@H](O)[C@]1(O)C2=O [DIVERSONOL] | 0
COC1=CC(=O)[C@@H](O)[C@@]2(O)C(=O)c3c(O)cc(C)cc3O[C@]12C [MICRODIPLODIASOLOL] | 6
C[C@]1([C@H]2CCC(=O)O2)CC(=O)c2c(O)cc(O)cc2O1 [MICRODIPLODIASONE] | 0
CC1(C)S[C@@H]2[C@H](NC(=O)Cc3ccccc3)C(=O)N2[C@H]1C(=O)O [PENICILLIN G] | 0
CN(C)[C@@H]1C(O)=C(C(N)=O)C(=O)[C@@]2(O)C(O)=C3C(=O)c4c(O)cccc4[C@@](C)(O)[C@H]3C[C@@H]12 [TETRACYCLINE] | 0

These molecules were tested on Priestia megaterium (assay: Antibacterial activity against Bacillus megaterium by microtiter plate assay). Conditions: not given.
Type: functional, organism-based
In short: as §1

Molecule | Activity
C[C@H]1Oc2cccc(O)c2C(=O)[C@@H]1O | inactive
Cc1cc(O)c2c(c1)O[C@@]1(C)[C@@H](O)CC[C@H](O)[C@]1(O)C2=O [DIVERSONOL] | inactive
CC(C)[C@@H](C)/C=C/[C@@H](C)[C@H]1CC[C@H]2C3=CC=C4C[C@@H](O)CC[C@]4(C)[C@H]3CC[C@]12C [ERGOSTEROL] | inactive
COC1=CC(=O)[C@@H](O)[C@@]2(O)C(=O)c3c(O)cc(C)cc3O[C@]12C [MICRODIPLODIASOLOL] | inactive
C[C@@]12Oc3cc(CO)cc(O)c3C(=O)[C@@]1(O)[C@@H](O)CC[C@@H]2O [MICRODIPLODIASOL] | inactive
C[C@]1([C@H]2CCC(=O)O2)CC(=O)c2c(O)cc(O)cc2O1 [MICRODIPLODIASONE] | inactive

Reference: ChEMBL document CHEMBL1764948, “Diversonol and blennolide derivatives from the endophytic fungus Microdiplodia sp.: absolute configuration of diversonol” (2011)
